ChEMBL document CHEMBL1156821, “Transforming rhinacanthin analogues from potent anticancer agents into potent antimalarial agents” (J Med Chem, 2010)
The source made the active and inactive calls. No cut-off for these calls is given here.

Tests used:
[1] = tested on: Plasmodium falciparum; assay: Antimalarial activity against multidrug-resistant Plasmodium falciparum K1 infected in erythrocytes after 48 hrs by [3H]hypoxanthine incorporation assay; type: functional, organism-based
Outline: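 P. falciparum K1 (multidrug-resistant) was grown in RPMI 1640 with 20 mM HEPES, 32 mM NaHCO3, 10% […] human serum and 3% erythrocytes, at 37 C under 3% CO2. Early-ring cultures (1.5% erythrocytes, 1% parasitemia) were exposed to compound for 24 h at 0.1% final DMSO. [3H]hypoxanthine (0.5 μCi) was then added for a further 24 h, and incorporation was counted by scintillation. IC50 is the 50% growth reduction; values are the mean of six replicates; dihydroartemisinin was the reference.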

[2] = tested on: Vero; assay: Cytotoxicity against African green monkey Vero cells by MTT assay; type: cell-based; details: Chlorocebus sabaeus
[3] = tested on: Saccharomyces cerevisiae; assay: Inhibition of Saccharomyces cerevisiae CK Cytochrome b-c1 complex assessed as DQH-induced reduction of cyt bc1 complex by redoxdifference spectra
[4] = tested on: Saccharomyces cerevisiae; assay: Inhibition of electron transfer from Q(o) site to iron cluster of Saccharomyces cerevisiae CK Cytochrome b-c1 complex assessed as DQH-induced reduction of cyt bc1 complex by redoxdifference spectra
Outline: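 Purified yeast bc1 at 2 μM in 50 mM K-phosphate with 0.05% UM; inhibitors added at final 5 μM (test) or 40 μM (stigmatellin, antimycin A). Redox difference spectra recorded as decylubiquinol-reduced bc1-inhibitor complex minus protein-inhibitor complex.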

[5] = Inhibition of wild type Saccharomyces cerevisiae CK Cytochrome b-c1 complex by spectrophotometry
Outline: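 Purified bc1 from wild-type yeast strain CKWT grown in YPGal was diluted to 8 nM. Inhibitor was added before starting with 50 μM decylubiquinol; 550 nm read at room temperature. IC50 taken from a concentration series.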

[6] = Inhibition of Cytochrome b-c1 complex in yeast mitochondrial membrane assessed as decyclobiquinol-linked cytochrome c reduction by spectrophotometry; type: cell membranes, Saccharomyces cerevisiae
Outline: (§1)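 Steady-state decylubiquinol/cytochrome c reductase in yeast mitochondrial membranes (YPD-grown at 28 C) or male Wistar rat (125-170 g) liver microsomes. bc1 set to 5 nM; 50 mM K-phosphate pH 7.5, 2 mM EDTA, 10 mM KCN, 30 μM equine cytochrome c. Start: 50 μM decylubiquinol. ε550-542nm read at 21 C; no preincubation, DMSO ≤0.3%. IC50 from four-parameter sigmoidal fit, three separate assays.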

[7] = Inhibition of Cytochrome b-c1 complex in Wistar rat liver microsomes assessed as decyclobiquinol-linked cytochrome c reduction by spectrophotometry; set-up: species or system Microsome; outline: as §1
[8] = Therapeutic index, ratio of IC50 for African green monkey (Cercopithecus aethiops) Vero cells to IC50 for multidrug-resistant Plasmodium falciparum K1; type: cell-based; details: read-out: Ratio IC50
[9] = tested on: Plasmodium falciparum; assay: Inhibition of Cytochrome b-c1 complex in Plasmodium falciparum 3D7 cell free extracts assessed as decyclobiquinol-linked cytochrome c reduction by spectrophotometry
Outline: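 Cell-free extract of P. falciparum 3D7 was made by 20 s sonication on ice and adjusted to 0.1 mg protein/mL by Bradford assay. Steady-state decylubiquinol/cytochrome c reductase activity was read at ε550-542nm at 21 C in 50 mM potassium phosphate pH 7.5 with 2 mM EDTA, 10 mM KCN and 30 μM equine cytochrome c. Reactions were started with 50 μM decylubiquinol, compound added without preincubation, DMSO ≤0.3%. IC50 came from four-parameter sigmoidal fits of three separate assays.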

[10] = Plasmodium falciparum, K1, read-out: IC50

SMILES	IC50 [1, 10] [nM]	IC50 [2] [nM]	other results
CCC(C)C(=O)OCC(C)(C)CC1=C(O)C(=O)c2ccccc2C1=O (centres undefined)	220	870	–
C[C@H]1[C@@H](O)O[C@@H]2O[C@@]3(C)CC[C@H]4[C@H](C)CC[C@@H]1[C@@]24OO3 [ARTENIMOL]	3.5	–	–
CCCCCCCCCCCCCCCC(=O)OCC(C)(C)CC1=C(O)C(=O)c2ccccc2C1=O	30	4410	–
CC(C)C(=O)OCC(C)(C)CC1=C(O)C(=O)c2ccccc2C1=O	910	123000	–
CCCCCCCCCCC(=O)OCC(C)(C)CC1=C(O)C(=O)c2ccccc2C1=O	700	> 233000	–
CCCCCC[C@H]1C(=O)O[C@H](C)[C@H](NC(=O)c2cccc(NC=O)c2O)C(=O)O[C@@H](C)[C@@H]1OC(=O)CC(C)C	–	–	Activity [3]: Active
CCCC(=O)OCCCC1=C(O)C(=O)c2ccccc2C1=O	–	–	IC50 [1]: Not Active
CCCC(C)C(=O)OCC(C)(C)CC1=C(O)C(=O)c2ccccc2C1=O (centres undefined)	120	120	–
CCCCCCCC(=O)OCC1(CC2=C(O)C(=O)c3ccccc3C2=O)CCCCC1	2630	–	–
CCCCCCCCCCCCCCCCCC(=O)OCC(C)(C)CC1=C(O)C(=O)c2ccccc2C1=O	133	15500	–
CCCCCCCC(=O)OCCCC1=C(O)C(=O)c2ccccc2C1=O	5150	–	–
CCCCCC(=O)OCC(C)(C)CC1=C(O)C(=O)c2ccccc2C1=O	1120	169000	–
CC[C@H](C)C(=O)OCC(C)(C)CC1=C(O)C(=O)c2ccccc2C1=O	110	570	–
CCCCCCCCC(=O)OCC(C)(C)CC1=C(O)C(=O)c2ccccc2C1=O	500	150000	–
CCC(C)CC(=O)OCC(C)(C)CC1=C(O)C(=O)c2ccccc2C1=O (centres undefined)	190	2300	–
CCCCCCC(C)C(=O)OCC(C)(C)CC1=C(O)C(=O)c2ccccc2C1=O (centres undefined)	110	450	–
CC(=O)OCCCC1=C(O)C(=O)c2ccccc2C1=O	–	–	IC50 [1]: Not Active
CC(C)CC(=O)OCC(C)(C)CC1=C(O)C(=O)c2ccccc2C1=O	410	550	–
CCC(=O)OCC(C)(C)CC1=C(O)C(=O)c2ccccc2C1=O	4100	60100	–
CCCCCCC(=O)OCC(C)(C)CC1=C(O)C(=O)c2ccccc2C1=O	810	99300	–
C/C=C(C)/C=C/C=C/[C@H](OC)[C@@H](C)[C@@H](OC)[C@@H](C)CCc1oc2c(O)c(OC)cc(OC)c2c(=O)c1C [STIGMATELLIN]	–	–	Activity [4]: Active; IC50 [5]: 9.1 nM
CCCCCCCC(=O)OCC(C)(C)CC1=C(O)C(=O)c2ccccc2C1=O	130	> 259000	Activity [4]: Active; IC50 [6]: 16 nM; IC50 [5]: 840 nM; IC50 [7]: 3000 nM; selectivity ratio [8]: > 1990; IC50 [9]: 5.4 nM
CCCC(=O)OCC(C)(C)CC1=C(O)C(=O)c2ccccc2C1=O	910	73200	–
CCC(CC)C(=O)OCC(C)(C)CC1=C(O)C(=O)c2ccccc2C1=O	16600	104000	–
CCCCCCCCCC(=O)OCC(C)(C)CC1=C(O)C(=O)c2ccccc2C1=O	720	203000	–
CC(=O)OCC(C)(C)CC1=C(O)C(=O)c2ccccc2C1=O	10900	139000	–
CCCCCCCCCCCCCC(=O)OCC(C)(C)CC1=C(O)C(=O)c2ccccc2C1=O	32	58400	Activity [4]: Active; IC50 [6]: 79.6 nM; IC50 [5]: 770 nM; IC50 [7]: 2500 nM; selectivity ratio [8]: 1830; IC50 [9]: 8 nM
CCCCCCCCCCCC(=O)OCC(C)(C)CC1=C(O)C(=O)c2ccccc2C1=O	900	249000	–
CCCCC(=O)OCC(C)(C)CC1=C(O)C(=O)c2ccccc2C1=O	580	7840	–
